Here are results for one compound from ChEMBL document CHEMBL4382192, “Discovery of a potent dual ALK and EGFR T790M inhibitor” (Eur J Med Chem, 2017).

Data set [1] concerns the target Serine/threonine-protein kinase RIO3 (Homo sapiens) (UniProt O14730). In words: Binding affinity to wild-type human full length RIOK3 (M1 to E519 residues) expressed in bacterial expression system assessed as residual binding level at 1 uM by Kinomescan method relative to control. In a few lines:
(§1)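 Single-point kinome-wide KINOMEscan binding panel, test compound at 1 μM, run by the provider's standard protocol.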

Data set [2] relates to Phosphatidylinositol 4,5-bisphosphate 3-kinase catalytic subunit alpha isoform (Homo sapiens), P42336 [E545A]. The experiment in a line: Binding affinity to human partial length PIK3CA E545A mutant (R108 to N1068 residues) expressed in mammalian expression system assessed as residual binding level at 1 uM by Kinomescan method relative to control.
Data set [3] is described as follows: Clearance in mouse at 2 mg/kg, iv. The class given is ADME, organism-based. The settings on record: in vivo.
Data set [4] concerns the target Fibroblast growth factor receptor 1 (Homo sapiens) (UniProt P11362). In words: Binding affinity to wild-type human partial length FGFR1 (P357 to V669 residues) expressed in bacterial expression system assessed as residual binding level at 1 uM by Kinomescan method relative to control.
Data set [5] deals with Non-receptor tyrosine-protein kinase TNK1 (Homo sapiens) (UniProt Q13470). The experiment in a line: Binding affinity to wild-type human full length TNK1 (M1 to P661 residues) expressed in bacterial expression system assessed as residual binding level at 1 uM by Kinomescan method relative to control.
For data set [6], the target named is High affinity nerve growth factor receptor (Homo sapiens) (UniProt P04629). The experiment in a line: Binding affinity to wild-type human partial length TRKA (G475 to G790 residues) expressed in mammalian expression system assessed as residual binding level at 1 uM by Kinomescan method relative to control.
Data set [7] concerns the target Ephrin type-A receptor 4 (Homo sapiens) (UniProt P54764). The experiment in a line: Binding affinity to wild-type human partial length EPHA4 (T601 to R897 residues) expressed in bacterial expression system assessed as residual binding level at 1 uM by Kinomescan method relative to control.
Data set [8] in a line: Drug uptake in mouse plasma at 2 mg/kg, iv after 2 hrs. It is filed as ADME, organism-based.
The target of data set [9] is Phosphatidylinositol 3-kinase C2 domain-containing subunit gamma (Homo sapiens) (UniProt O75747). The experiment in a line: Binding affinity to wild-type human partial length PIK3C2G (M1 to I1446 residues) expressed in mammalian expression system assessed as residual binding level at 1 uM by Kinomescan method relative to control.
Data set [10] addresses Tyrosine-protein kinase Fyn (Homo sapiens) (UniProt P06241). In words: Binding affinity to wild-type human partial length FYN (T243 to L534 residues) expressed in bacterial expression system assessed as residual binding level at 1 uM by Kinomescan method relative to control.
For data set [11], the target named is Cyclin-dependent kinase 18 (Homo sapiens) (UniProt Q07002). In words: Binding affinity to wild-type human full length PCTK3 (M3 to F474 residues) expressed in bacterial expression system assessed as residual binding level at 1 uM by Kinomescan method relative to control. In a few lines:
as §1

Data set [12] has as its target Calcium/calmodulin-dependent protein kinase type 1D (Homo sapiens) (UniProt Q8IU85). The experiment in a line: Binding affinity to wild-type human partial length CAMK1D (M1 to K299 residues) expressed in bacterial expression system assessed as residual binding level at 1 uM by Kinomescan method relative to control.
Data set [13] deals with Serine/threonine-protein kinase PAK 2 (Homo sapiens) (UniProt Q13177). The experiment in a line: Binding affinity to wild-type human partial length PAK2 (P151 to R525 residues) expressed in bacterial expression system assessed as residual binding level at 1 uM by Kinomescan method relative to control.
In data set [14] the target is Cyclin-dependent kinase 2 homolog (Plasmodium falciparum (isolate 3D7)) (UniProt P61075). The experiment in a line: Binding affinity to wild-type Plasmodium falciparum full length PK5 (M1 to N288 residues) expressed in mammalian expression system assessed as residual binding level at 1 uM by Kinomescan method relative to control. The procedure, abridged:
(§2)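 Kinome-wide selectivity panel run by the KINOMEscan method, with the test compound at a single concentration of 1 μM. Wild-type and mutant kinases were profiled in the same screen.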

Data set [15] addresses Serine/threonine-protein kinase RIO1 (Homo sapiens) (UniProt Q9BRS2). In words: Binding affinity to wild-type human full length RIOK1 (M1 to K568 residues) expressed in bacterial expression system assessed as residual binding level at 1 uM by Kinomescan method relative to control. In a few lines: as §1
In data set [16] the target is Cyclin-dependent kinase 11B (Homo sapiens) (UniProt P21127). The experiment in a line: Binding affinity to wild-type human partial length CDC2L1 (P353 to G692 residues) expressed in bacterial expression system assessed as residual binding level at 1 uM by Kinomescan method relative to control.
Data set [17] concerns the target TRAF2 and NCK-interacting protein kinase (Homo sapiens) (UniProt Q9UKE5). In words: Binding affinity to wild-type human partial length TNIK (D4 to K311 residues) expressed in bacterial expression system assessed as residual binding level at 1 uM by Kinomescan method relative to control.
Data set [18] in a line: Metabolic stability in rat liver microsomes assessed as parent compound remaining at 1 uM after 30 mins in presence of NADPH by LC/MS/MS analysis. The class given is ADME, Microsome. The settings on record: read-out: Stability. In a few lines: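 Compound at 1 μM final with 0.5 mg/mL microsomal protein in 100 mM phosphate buffer pH 7.4 at 37 °C, started by adding an NADPH-regenerating system. Reactions were quenched with cold acetonitrile at 0 and 30 min and spun down. Supernatant was analysed by LC-MS/MS. The 0-min sample, quenched before NADPH addition, was set as 100%, and percent parent remaining came from peak areas.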
A general note: Liver microsomes are a subcellular fraction often used to study metabolism.

Data set [19] concerns the target Rho-associated protein kinase 2 (Homo sapiens) (UniProt O75116). The experiment in a line: Binding affinity to wild-type human partial length ROCK2 (M1 to T431 residues) expressed in mammalian expression system assessed as residual binding level at 1 uM by Kinomescan method relative to control.
The target in data set [20] is Dual specificity protein kinase TTK (Homo sapiens) (UniProt P33981). In words: Binding affinity to wild-type human partial length TTK (N505 to V798 residues) expressed in bacterial expression system assessed as residual binding level at 1 uM by Kinomescan method relative to control.
Data set [21] concerns Leucine-rich repeat serine/threonine-protein kinase 2 (Homo sapiens), Q5S007 [G2019S]. The experiment in a line: Binding affinity to human partial length LRRK2 G2019S mutant (H970 to E2527 residues) expressed in mammalian expression system assessed as residual binding level at 1 uM by Kinomescan method relative to control. The procedure, abridged:
as §2

Data set [22] deals with G protein-coupled receptor kinase 3 (Homo sapiens) (UniProt P35626). The experiment in a line: Binding affinity to wild-type human full length GRK3 (M1 to L688 residues) expressed in mammalian expression system assessed as residual binding level at 1 uM by Kinomescan method relative to control. The procedure, abridged:
as §1

Data set [23] concerns the target Mitogen-activated protein kinase kinase kinase kinase 2 (Homo sapiens) (UniProt Q12851). The experiment in a line: Binding affinity to wild-type human partial length MAP4K2 (M1 to G318 residues) expressed in mammalian expression system assessed as residual binding level at 1 uM by Kinomescan method relative to control.
Data set [24] addresses Mitogen-activated protein kinase kinase kinase 15 (Homo sapiens) (UniProt Q6ZN16). In words: Binding affinity to wild-type human partial length MAP3K15 (T625 to L932 residues) expressed in mammalian expression system assessed as residual binding level at 1 uM by Kinomescan method relative to control.

Leucine-rich repeat serine/threonine-protein kinase 2 (Homo sapiens), Q5S007 [G2019S], sequence (Q5S007 whole entry G2019S, the tested form may be a part): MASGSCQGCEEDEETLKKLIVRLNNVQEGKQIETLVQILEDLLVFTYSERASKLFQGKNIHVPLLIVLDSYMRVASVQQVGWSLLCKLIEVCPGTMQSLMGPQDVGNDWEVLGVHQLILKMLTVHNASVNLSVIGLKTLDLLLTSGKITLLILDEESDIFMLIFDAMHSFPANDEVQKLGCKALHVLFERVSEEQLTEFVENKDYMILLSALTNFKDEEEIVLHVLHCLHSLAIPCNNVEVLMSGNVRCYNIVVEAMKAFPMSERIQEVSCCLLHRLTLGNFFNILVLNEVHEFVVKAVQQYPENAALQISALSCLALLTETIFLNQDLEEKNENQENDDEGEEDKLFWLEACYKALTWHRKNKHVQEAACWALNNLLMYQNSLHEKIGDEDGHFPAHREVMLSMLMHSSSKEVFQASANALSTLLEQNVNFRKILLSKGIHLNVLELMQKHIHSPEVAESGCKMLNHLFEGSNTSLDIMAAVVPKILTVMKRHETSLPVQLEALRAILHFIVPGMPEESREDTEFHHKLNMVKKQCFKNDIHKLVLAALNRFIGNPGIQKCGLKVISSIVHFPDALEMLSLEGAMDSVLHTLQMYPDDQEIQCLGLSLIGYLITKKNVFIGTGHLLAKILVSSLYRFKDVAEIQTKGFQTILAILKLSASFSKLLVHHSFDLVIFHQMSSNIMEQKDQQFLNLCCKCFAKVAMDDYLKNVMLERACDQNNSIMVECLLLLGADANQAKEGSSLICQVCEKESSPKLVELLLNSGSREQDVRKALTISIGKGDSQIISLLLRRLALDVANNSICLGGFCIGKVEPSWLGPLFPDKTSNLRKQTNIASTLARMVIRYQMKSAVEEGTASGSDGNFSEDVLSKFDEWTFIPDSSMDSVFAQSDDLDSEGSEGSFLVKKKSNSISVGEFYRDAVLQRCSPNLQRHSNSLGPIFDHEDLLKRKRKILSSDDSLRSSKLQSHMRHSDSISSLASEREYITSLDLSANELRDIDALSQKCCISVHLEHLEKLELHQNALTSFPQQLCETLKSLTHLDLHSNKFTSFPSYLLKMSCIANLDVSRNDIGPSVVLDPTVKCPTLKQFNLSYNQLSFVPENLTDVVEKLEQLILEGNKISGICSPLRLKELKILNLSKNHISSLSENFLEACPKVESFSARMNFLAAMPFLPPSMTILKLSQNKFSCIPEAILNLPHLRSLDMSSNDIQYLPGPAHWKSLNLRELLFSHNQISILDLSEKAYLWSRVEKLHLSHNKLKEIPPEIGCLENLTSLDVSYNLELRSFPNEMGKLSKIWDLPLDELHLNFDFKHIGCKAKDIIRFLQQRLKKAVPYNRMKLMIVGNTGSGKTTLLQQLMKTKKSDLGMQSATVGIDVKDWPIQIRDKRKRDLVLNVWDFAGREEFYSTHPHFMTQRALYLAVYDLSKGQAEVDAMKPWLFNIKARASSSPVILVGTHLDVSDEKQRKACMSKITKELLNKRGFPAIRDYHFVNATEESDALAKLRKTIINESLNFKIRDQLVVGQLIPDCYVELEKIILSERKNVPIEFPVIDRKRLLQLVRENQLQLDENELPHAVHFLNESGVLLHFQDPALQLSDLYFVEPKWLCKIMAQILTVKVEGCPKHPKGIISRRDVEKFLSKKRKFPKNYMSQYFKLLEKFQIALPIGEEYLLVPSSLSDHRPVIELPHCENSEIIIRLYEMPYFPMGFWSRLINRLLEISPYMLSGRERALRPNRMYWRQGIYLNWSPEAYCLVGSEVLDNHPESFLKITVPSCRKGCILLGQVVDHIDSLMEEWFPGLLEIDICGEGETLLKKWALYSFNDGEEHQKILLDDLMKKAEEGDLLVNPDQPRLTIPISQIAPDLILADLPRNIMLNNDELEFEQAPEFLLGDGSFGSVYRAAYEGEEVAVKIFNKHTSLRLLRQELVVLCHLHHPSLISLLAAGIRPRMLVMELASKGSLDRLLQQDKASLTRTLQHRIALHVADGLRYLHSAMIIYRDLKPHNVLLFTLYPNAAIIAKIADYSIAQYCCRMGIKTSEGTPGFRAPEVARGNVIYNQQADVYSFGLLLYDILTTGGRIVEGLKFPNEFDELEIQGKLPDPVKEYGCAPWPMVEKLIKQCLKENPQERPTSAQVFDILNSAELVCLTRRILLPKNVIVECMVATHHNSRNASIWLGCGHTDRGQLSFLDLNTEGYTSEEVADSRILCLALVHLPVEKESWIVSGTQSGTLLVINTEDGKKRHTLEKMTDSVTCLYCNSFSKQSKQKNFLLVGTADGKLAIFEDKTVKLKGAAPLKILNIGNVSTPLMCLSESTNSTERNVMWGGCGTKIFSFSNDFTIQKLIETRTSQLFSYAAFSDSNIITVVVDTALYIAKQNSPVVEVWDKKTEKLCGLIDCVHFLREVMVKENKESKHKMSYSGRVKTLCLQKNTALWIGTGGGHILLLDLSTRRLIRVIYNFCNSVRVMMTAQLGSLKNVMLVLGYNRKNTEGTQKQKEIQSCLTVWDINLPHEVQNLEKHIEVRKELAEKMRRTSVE
Non-receptor tyrosine-protein kinase TNK1 (Homo sapiens), sequence (Q13470 whole entry, the tested form may be a part): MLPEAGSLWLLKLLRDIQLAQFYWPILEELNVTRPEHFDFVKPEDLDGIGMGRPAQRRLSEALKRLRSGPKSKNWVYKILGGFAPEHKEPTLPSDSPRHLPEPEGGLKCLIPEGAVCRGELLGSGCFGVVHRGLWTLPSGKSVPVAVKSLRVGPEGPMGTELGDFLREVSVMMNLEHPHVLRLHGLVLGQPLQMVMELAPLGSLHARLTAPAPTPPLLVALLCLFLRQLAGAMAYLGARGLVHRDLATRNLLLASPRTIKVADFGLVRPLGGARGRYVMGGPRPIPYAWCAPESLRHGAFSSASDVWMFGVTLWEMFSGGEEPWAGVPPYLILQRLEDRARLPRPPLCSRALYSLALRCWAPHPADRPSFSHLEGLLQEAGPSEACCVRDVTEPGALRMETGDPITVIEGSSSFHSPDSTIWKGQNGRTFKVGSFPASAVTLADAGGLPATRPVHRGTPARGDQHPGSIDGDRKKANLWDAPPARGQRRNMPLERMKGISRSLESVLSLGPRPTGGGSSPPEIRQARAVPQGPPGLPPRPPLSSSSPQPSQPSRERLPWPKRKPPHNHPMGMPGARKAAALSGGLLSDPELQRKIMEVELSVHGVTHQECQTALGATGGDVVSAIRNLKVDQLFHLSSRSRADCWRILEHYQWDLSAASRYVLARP
Rho-associated protein kinase 2 (Homo sapiens), sequence (O75116 whole entry, looked up, the tested form may be a part): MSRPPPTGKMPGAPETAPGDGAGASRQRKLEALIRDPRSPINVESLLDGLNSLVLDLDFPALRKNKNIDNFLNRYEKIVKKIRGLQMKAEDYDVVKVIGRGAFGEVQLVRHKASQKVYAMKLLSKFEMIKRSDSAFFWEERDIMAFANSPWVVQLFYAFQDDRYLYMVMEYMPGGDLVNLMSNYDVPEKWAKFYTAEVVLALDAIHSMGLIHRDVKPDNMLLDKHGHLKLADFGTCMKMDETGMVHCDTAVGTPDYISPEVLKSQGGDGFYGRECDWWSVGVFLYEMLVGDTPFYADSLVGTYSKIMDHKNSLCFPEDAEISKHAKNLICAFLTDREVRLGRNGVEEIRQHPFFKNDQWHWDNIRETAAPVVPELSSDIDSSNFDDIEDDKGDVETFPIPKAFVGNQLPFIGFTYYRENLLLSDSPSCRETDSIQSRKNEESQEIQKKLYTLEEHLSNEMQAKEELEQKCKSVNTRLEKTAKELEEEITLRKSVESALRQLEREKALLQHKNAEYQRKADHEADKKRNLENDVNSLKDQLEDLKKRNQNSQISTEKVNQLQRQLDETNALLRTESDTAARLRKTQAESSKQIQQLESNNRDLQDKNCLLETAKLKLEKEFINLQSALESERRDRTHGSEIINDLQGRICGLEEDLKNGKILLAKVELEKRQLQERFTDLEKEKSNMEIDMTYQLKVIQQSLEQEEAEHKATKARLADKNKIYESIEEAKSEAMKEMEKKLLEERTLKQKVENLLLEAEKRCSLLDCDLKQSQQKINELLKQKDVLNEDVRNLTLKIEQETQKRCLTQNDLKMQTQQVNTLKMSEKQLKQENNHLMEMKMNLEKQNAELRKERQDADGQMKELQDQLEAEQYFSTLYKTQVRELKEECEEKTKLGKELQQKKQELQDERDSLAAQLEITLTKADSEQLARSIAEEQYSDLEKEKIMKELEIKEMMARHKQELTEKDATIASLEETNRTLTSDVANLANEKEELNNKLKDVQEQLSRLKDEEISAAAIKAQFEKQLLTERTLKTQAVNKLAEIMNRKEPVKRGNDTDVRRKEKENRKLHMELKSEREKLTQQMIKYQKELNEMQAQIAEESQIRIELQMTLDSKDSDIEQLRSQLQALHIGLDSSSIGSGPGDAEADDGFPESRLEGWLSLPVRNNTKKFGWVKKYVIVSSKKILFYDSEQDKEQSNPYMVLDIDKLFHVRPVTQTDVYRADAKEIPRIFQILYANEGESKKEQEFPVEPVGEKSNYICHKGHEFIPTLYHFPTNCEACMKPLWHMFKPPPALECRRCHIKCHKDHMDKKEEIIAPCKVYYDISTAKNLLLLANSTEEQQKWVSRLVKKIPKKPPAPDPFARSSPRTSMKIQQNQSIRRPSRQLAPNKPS
Serine/threonine-protein kinase PAK 2 (Homo sapiens), sequence (Q13177 whole entry, the tested form may be a part): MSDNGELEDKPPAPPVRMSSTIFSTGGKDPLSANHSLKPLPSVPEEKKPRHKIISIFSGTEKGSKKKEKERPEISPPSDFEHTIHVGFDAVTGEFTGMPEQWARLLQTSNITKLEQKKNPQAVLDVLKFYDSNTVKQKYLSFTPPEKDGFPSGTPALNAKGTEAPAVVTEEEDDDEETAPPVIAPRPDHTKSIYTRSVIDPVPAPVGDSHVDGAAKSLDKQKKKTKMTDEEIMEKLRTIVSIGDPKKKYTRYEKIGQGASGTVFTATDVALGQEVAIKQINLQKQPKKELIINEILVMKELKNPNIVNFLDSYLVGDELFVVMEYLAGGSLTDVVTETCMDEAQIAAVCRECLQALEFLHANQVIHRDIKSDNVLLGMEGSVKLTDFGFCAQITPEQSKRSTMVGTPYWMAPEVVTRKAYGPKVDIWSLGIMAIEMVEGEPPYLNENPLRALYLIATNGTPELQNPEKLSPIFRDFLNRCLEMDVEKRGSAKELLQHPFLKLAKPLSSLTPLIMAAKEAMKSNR

Consider `C=CC(=O)Nc1cc(Nc2ncc(Cl)c(Nc3ccccc3S(=O)(=O)C(C)C)n2)c(OC)cc1N(C)CCN(C)C`, for which the Activity in data set [1] was found to be 93%; in data set [2] it was 83%; in data set [4], 3.7%; in data set [5], 3.3%; in data set [6] it was 13%; in [7], 80%. For the same compound, the Activity in data set [9] is 69%; in [10], 46%; in data set [11], 77%; in data set [12] it was 9.9%; in data set [13] it was 62%; in [14], 91%. The Activity in [15] amounted to 92%; in data set [16], 75%; in data set [17], 61%; in data set [19], 96%; in data set [20], 29%; in [21], 0.95%. The Activity in data set [22] came out at 100%; in data set [23] it was 77%; in data set [24], 45%. This compound came in with a clearance in [3] of 29 mL/min/kg. In data set [8], this compound yielded a concentration at 2 h of 100 nM. Moreover, the remaining at 0.5 h, 1 µM in [18] was determined as 11%.

By clearance is commonly meant a measure of how efficiently the substance is removed, as volume per time.
